Results published in PMC3855065 (MedChemComm, 2013).
Numbering of substitutions follows the chain as printed.

Tests used:
Human DHFR = target: T1, Human DHFR (Homo sapiens, UniProt P00374); assay: Steady-state DHFR inhibition assay against the human enzyme; type: biochemical; settings: up to 1 mM mimetic
T1 sequence (P00374 1-187): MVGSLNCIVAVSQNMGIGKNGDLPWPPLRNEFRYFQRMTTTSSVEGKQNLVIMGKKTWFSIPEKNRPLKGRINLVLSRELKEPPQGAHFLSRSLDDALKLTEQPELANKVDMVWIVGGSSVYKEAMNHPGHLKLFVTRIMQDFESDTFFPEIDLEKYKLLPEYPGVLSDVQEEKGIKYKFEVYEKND
Summary of the method: (§1)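 Each reaction (DHFR or TS) was measured spectroscopically at 340 nm under steady-state conditions. The test compound came from a DMSO stock and was incubated with enzyme and substrates for 30 min before initiation. Activity was normalised to an equal-volume DMSO control. All targets were run at identical enzyme and ligand concentrations. Values are mean ± standard deviation.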

C. hominis DHFR = target: T2, C. hominis DHFR (Cryptosporidium parvum, UniProt Q27552); assay: Mode of inhibition: steady-state substrate profile for H2folate and NADPH; type: biochemical
T2 sequence (Q27552 1-521): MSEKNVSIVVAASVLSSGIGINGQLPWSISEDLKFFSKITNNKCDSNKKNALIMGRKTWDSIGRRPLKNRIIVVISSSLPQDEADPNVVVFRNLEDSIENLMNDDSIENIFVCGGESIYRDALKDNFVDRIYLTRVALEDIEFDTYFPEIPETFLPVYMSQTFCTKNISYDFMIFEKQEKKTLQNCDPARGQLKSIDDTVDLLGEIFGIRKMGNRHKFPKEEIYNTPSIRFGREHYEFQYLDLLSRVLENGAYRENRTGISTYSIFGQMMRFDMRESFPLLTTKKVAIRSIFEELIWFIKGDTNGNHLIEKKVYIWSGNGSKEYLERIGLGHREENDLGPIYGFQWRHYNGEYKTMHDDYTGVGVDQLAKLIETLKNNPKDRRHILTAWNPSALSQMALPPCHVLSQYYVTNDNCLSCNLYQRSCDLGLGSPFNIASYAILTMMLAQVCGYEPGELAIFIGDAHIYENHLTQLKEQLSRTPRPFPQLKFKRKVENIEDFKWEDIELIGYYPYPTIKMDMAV
Summary of the method: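 Steady-state DHFR activity followed by absorbance at 340 nm. The enzyme was bifunctional TS–DHFR expressed in E. coli BL21 and purified. The test compound, from a DMSO stock, was preincubated with enzyme and substrates for 30 min before the reaction was started. Rates were normalised to an equal-volume DMSO blank. H2folate or NADPH concentration was varied, and mode was assigned from rate profiles and Lineweaver–Burk plots by Michaelis–Menten treatment.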

[1] = target: T3, C. hominis Beta Face DHFR (Cryptosporidium parvum, UniProt Q27552, F207A/I196A/L203A/S195A/T199A/V200A); assay: Steady-state DHFR inhibition assay against Beta Face mutant enzyme; type: biochemical; settings: IC50 C. hominis Beta Face DHFR, Beta Face mutant enzyme, steady-state
T3 sequence (Q27552 1-521 S195A/I196A/T199A/V200A/L203A/F207A): T2 sequence (Q27552 1-521) with S195A, I196A, T199A, V200A, L203A, F207A

[2] = test system: C. hominis Beta Face DHFR; assay: as above; type: biochemical, Cryptosporidium hominis; settings: Beta Face vs WT ChDHFR
C. hominis TS = target: T4, C. hominis TS (Cryptosporidium parvum, UniProt Q27552); assay: Steady-state TS inhibition assay; type: biochemical; settings: read-out: IC50 C. hominis TS
T4 sequence (Q27552 1-521): T2 sequence (Q27552 1-521)
Summary of the method: as §1

Compound | Inhibition of human DHFR (Human DHFR) | Vmax, NADPH substrate profile (C. hominis DHFR; in the presence of 250 µM compound (1.33 ± 0.02 in the absence)) [µmol/min] | Vmax, H2folate substrate profile (C. hominis DHFR; in the presence of 250 µM compound (1.46 ± 0.03 in the absence)) [µmol/min] | Mode of inhibition for H2folate (C. hominis DHFR; steady-state substrate profile) | Mode of inhibition for NADPH (C. hominis DHFR; steady-state substrate profile) | IC50 [1] [µM] | Potency against Beta Face relative to WT [2] | IC50 (C. hominis TS) [µM] | Mode of inhibition (C. hominis DHFR; data not shown)
CC(C)CN(C(=O)Nc1ccc(CCC(=O)O)cc1Cc1ccccc1)C(=O)c1ccc(OCC(=O)O)c(Cc2ccccc2)c1 [mimetic 2] | no inhibition | 0.41 ± 0.01 | 0.48 ± 0.06 | noncompetitive (mixed) inhibitor | noncompetitive inhibitor | ~20 | at least 10 fold | 570 ± 60 | –
Cc1ccc(CN(C(=O)Nc2ccc(CCC(=O)O)cc2Cc2ccccc2)C(=O)c2ccc(CCC(=O)O)c(CC(C)C)c2)cc1 [mimetic 1] | – | – | – | – | – | – | – | – | noncompetitive mode of inhibition
